The subject of one data set is LLC-PK1. The data set is described as follows: Substrate activity at mouse P-gp expressed in LLC-PK1 cells assessed as efflux ratio incubated for 3 hrs. It is filed as cell-based. In outline:
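LLC-PK1 porcine kidney cells transfected with human or mouse P-gp, grown as polarized monolayers on filter plates. Compound is dosed apically or basolaterally and transport followed 3 h at 37 °C. Efflux ratio comes from unidirectional Papp; 1 µM zosuquidar defines permeability without P-gp.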

For data set [1], the target named is T1, Monoglyceride lipase (Mus musculus) (UniProt O35678).
T1 sequence (whole entry): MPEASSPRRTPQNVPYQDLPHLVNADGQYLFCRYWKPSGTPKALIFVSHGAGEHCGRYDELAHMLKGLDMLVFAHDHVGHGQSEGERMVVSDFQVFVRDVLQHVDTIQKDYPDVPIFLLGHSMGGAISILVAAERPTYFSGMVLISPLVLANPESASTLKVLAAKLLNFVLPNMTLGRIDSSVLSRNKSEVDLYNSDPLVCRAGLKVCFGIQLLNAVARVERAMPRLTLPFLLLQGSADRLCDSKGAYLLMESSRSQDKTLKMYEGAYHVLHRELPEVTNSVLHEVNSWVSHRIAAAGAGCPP
The data set is described as follows: In vivo receptor occupancy at MAGL receptor in mouse at 30 mg/kg, ip measured after 8 hrs. It counts as functional, organism-based. The method, boiled down: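 Mice dosed 30 mg/kg i.p. in NaCl/DMSO/TW80 (80/10/10). Brain proteome was prepared at set time points over 24 h and MAGL occupancy read by activity-based protein profiling.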

Data set [2] is described as follows: Tmax in Wistar rat at 10 mg/kg, ip measured […] by LC-MS/MS analysis. It is filed as ADME, organism-based. To be noted: in vivo. In outline:
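Male Wistar rats, single dose. i.v. in NMP/0.9% NaCl 30:70; p.o. and i.p. in NMP/HPMC/diisooctyl sulfosuccinate 10:90; 3 per i.v./p.o. group, 6 i.p. K2EDTA plasma sampled 0.083–7 h, plus 24 h for i.v./p.o.; brain and CSF at 1, 2, 7 h (i.p. only). LC-MS/MS, noncompartmental analysis.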

Data set [3] is described as follows: Octanol-water partition coefficient, logD of the compound at pH 7.4 incubated for 1.5 hrs by shake flask based LC-UV/MS analysis. It is filed as physicochemical. Conditions: pH 7.4, 1.5 h, 1.5 h. In outline: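 CAMDIS shake-flask variant. 10 mM DMSO stock is diluted into 25 mM phosphate pH 7.4 over a 1-octanol-impregnated PVDF membrane and shaken 1.5 h at 21 °C, at two octanol/buffer ratios, in triplicate. Remaining aqueous concentration is read by LC/MS; logD comes from the difference with and without octanol.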

The target of data set [4] is T2, Monoglyceride lipase (Homo sapiens, UniProt Q99685).
T2 sequence (Q99685 whole entry): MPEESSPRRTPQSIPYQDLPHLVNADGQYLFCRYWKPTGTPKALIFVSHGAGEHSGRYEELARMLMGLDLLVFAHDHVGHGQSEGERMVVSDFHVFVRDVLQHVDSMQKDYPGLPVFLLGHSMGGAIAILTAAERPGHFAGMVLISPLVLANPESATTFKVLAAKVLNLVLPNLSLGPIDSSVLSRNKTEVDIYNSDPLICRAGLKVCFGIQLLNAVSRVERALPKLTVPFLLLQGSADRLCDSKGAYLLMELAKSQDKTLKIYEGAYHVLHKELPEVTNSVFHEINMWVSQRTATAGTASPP
The data set is described as follows: Binding affinity to human MAGL assessed as equilibrium dissociation constant by SPR analysis. In outline:
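Human or rat MAGL was immobilized by amine coupling without ethanolamine quenching. Runs were done at 18 °C in 10 mM HEPES, 150 mM NaCl, 0.05% P20, 50 µM EDTA, pH 7.4, with 1% DMSO. Single-cycle kinetics used five concentrations, top 1 µM in 2-fold steps, at 30 µL/min, giving kon, koff and Kd.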
(Surface plasmon resonance follows binding to a sensor surface in real time, without labels.)

Data set [5] deals with T2, Monoglyceride lipase. The data set is described as follows: Inhibition of human MAGL using native substrate by Rapidfire MS assay.
A further data set deals with CYP3A4 (Homo sapiens, UniProt P08684). The data set is described as follows: Inhibition of CYP3A4 (unknown origin) at 10 uM relative to control. It is filed as ADME.
Data set [6] in a line: Average drug concentration in mouse plasma at 30 mg/kg, ip measured after 16 hrs. It counts as ADME, organism-based. Conditions: in vivo. In outline: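 In a time course, mice were injected i.p. with 30 mg/kg in NaCl/DMSO/Tween 80 (80/10/10). Average plasma levels were determined at the stated time points over 24 h.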
The nature of data set [7]: Chemical stability at pH 6.5 incubated for 2 hrs. It is filed as physicochemical. Conditions: buffer, pH 6.5, 2 h. The method, boiled down: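 Compound was held in aqueous buffer at the stated pH for 2 h at 37 °C.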
Data set [8] is described as follows: Inhibition of Cynomolgus monkey MAGL using native substrate by Rapidfire MS assay.

Chain of CYP3A4 (P08684 whole entry): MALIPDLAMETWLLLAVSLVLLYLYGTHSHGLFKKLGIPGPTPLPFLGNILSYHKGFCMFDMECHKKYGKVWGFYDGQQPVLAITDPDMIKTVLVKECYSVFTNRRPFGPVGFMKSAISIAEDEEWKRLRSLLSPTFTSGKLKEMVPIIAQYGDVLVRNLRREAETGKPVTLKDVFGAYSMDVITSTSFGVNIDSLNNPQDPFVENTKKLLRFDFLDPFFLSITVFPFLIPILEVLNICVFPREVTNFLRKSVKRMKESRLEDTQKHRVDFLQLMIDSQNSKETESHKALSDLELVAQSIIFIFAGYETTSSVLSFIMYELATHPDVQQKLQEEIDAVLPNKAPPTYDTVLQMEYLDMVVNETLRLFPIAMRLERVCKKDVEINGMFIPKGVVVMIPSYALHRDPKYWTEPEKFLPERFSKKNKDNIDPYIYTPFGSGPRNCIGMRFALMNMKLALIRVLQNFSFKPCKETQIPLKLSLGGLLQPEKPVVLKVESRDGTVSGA

As for `O=C1CO[C@H]2CCN(C(=O)N3CCC(Cc4ccc(C(F)(F)F)cc4)CC3)C[C@H]2N1` [listing 1 of 2 here], the Ratio with LLC-PK1 was determined as 4. In addition, in data set [1], the Activity came to 92%.
In general, Tmax refers to the time at which the peak concentration occurs. In general, logD refers to lipophilicity at a set pH, counting ionised and neutral species. As a reminder, the Kd is the concentration at which binding is half-saturated. Usually inhibition stands for the drop in the measured response relative to a control, in per cent. As for `O=C1CO[C@H]2CCN(C(=O)N3CCC(Cc4ccc(C(F)(F)F)cc4)CC3)C[C@H]2N1` [listing 2 of 2 here], in data set [2], the Tmax was determined as 15 min. This compound also displayed a logD in data set [3] of 3.3. Besides, the Kd at Monoglyceride lipase [4] worked out at 45 nM. For the same compound, the IC50 at Monoglyceride lipase [5] (read-out: IC50) was 32 nM; at Monoglyceride lipase [5] (read-out: pIC50 (converted)), 28.2 nM; in data set [8] it was 16 nM. In addition, the inhibition at 10 µM against CYP3A4 is -195%. This compound also returned a Cave in data set [6] of 2955 nM. Besides, in data set [7], the Stability result was “Stable”.

For the origin of these results see ChEMBL document CHEMBL6127097, “Structure-Guided Discovery of cis-Hexahydro-pyrido-oxazinones as Reversible, Drug-like Monoacylglycerol Lipase Inhibitors” (J Med Chem, 2024).
